# Screens (PubChem BioAssay)
# M4 ag: human M4 muscarinic receptor agonists, primary screen, CHO-K1 cells, Fluo-8 calcium fluorescence | CHO-K1 hM4/Gqi5; vehicle 0%, full acetylcholine response 100% | activation, % at 3 µM | actives 0.14% (n = 360,000);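 active = activation above the run mean over all test wells plus 3 SD, cut at about 32% in these data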;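 also: peak over basal fluorescence ratio per well then scaled between controls; 0% = DMSO wells and 100% = acetylcholine at EC100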
# Target sequence (P08173 whole entry, looked up): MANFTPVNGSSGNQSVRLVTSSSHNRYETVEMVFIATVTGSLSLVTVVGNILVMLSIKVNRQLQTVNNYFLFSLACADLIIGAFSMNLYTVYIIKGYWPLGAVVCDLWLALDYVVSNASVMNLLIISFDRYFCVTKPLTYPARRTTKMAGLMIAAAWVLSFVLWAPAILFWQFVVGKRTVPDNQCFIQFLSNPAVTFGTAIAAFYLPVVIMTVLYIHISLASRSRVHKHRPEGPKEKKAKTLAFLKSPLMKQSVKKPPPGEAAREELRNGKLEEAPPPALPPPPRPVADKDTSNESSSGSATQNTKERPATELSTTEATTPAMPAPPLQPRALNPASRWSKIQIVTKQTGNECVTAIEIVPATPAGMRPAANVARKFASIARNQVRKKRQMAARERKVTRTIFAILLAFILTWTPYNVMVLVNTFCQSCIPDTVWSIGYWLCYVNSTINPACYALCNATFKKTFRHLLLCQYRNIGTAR
# CHRM5 antagonist: human M5 muscarinic receptor antagonists, primary screen, CHO cells, Fluo-8 calcium fluorescence | Muscarinic acetylcholine receptor M5 (Homo sapiens), P08912 | CHO-hM5 cells, ACh EC80 | inhibition, % at 3 µM | actives 0.59% (n = 360,000) | AID 624040, 2012;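 active = inhibition above a per-plate cutoff, the mean of that plate's test compounds plus 3 SD, cut at about 27% in these data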;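 also: 0% = acetylcholine EC80 with DMSO and 100% = DMSO without agonist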
# CHRM4 antagonist: human M4 muscarinic receptor antagonists, primary screen, CHO cells, Fluo-8 calcium fluorescence; Muscarinic acetylcholine receptor M4 (Homo sapiens), P08173; CHO-hM4 cells, ACh EC80; inhibition, % at 3 µM; actives 0.73% (n = 360,000);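 active = inhibition above its plate's cutoff, the mean inhibition of sample wells plus 3 SD, cut at about 27% in these data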;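 also: 0% = acetylcholine EC80 with DMSO and 100% = DMSO without agonist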
# M5 PAM: human M5 muscarinic receptor positive allosteric modulators, primary screen, CHO-K1 cells, Fluo-8 calcium fluorescence; Muscarinic acetylcholine receptor M5 (Homo sapiens), P08912; actives 0.3% (n = 360,000); activation, % at 3 µM; CHO-K1 hM5, ACh EC20 PAM; 0% = ACh EC20, 100% = ACh EC100;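 active = activation above the run cutoff, the mean activation of all test compounds plus 3 SD, cut at about 18% in these data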
#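 System: CHO-K1 hM5 cells. Reagent: acetylcholine, EC20 level. Compound dosing: single dose, 3 µM nominal final test concentration. Timing: Post-acetylcholine fluorescence recording 140 s. Detection: Fluo-8 calcium fluorescence. Read-out: % activation, ACh-normalized. Benchmarks: ACh EC20 and EC100 wells. Repeats: singlicate, one well per test compound.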
# M4 PAM: human M4 muscarinic receptor positive allosteric modulators, primary screen, CHO-K1 cells, Fluo-8 calcium fluorescence; CHO-K1 hM4/Gqi5, ACh EC20; 0% = ACh EC20, 100% = maximal ACh; activation, % at 3 µM; Muscarinic acetylcholine receptor M4 (Homo sapiens), P08173; actives 0.4% (n = 360,000);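 active = activation above its plate's cutoff, the mean activation of sample wells plus 3 SD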
# CHRM5 agonist: human M5 muscarinic receptor agonists, primary screen, CHO-K1 cells, Fluo-8 calcium fluorescence. Muscarinic acetylcholine receptor M5 (Homo sapiens), P08912. CHO-K1 hM5 cells; 0% DMSO wells, 100% maximal acetylcholine response. activation, % at 3 µM. actives 0.19% (n = 360,000). AID 624037, 2012;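 active = activation above the run's mean over test compounds plus 3 SD, cut at about 23% in these data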;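 also: signal is peak over basal fluorescence ratio across the kinetic read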
# An asterisk follows results filed as active. Sampled rows, rich in hits. Any-hit rate of the full collection: about 1.8%.
SMILES,M4 ag,CHRM5 antagonist,CHRM4 antagonist,M5 PAM,M4 PAM,CHRM5 agonist
COc1cccc(OC)c1OCCCc1c(C)n[nH]c1C,1,-11,4,2,29*,1
CCCCNC(=O)CSc1ccc(S(=O)(=O)N2CCOCC2)cn1,0,20,9,-10,-6,0
O=C(CN1C(=O)c2ccccc2S1(=O)=O)c1ccc2c(c1)OCCCO2,6,0,0,2,-4,-4
O=C(CSc1nc(C(F)(F)F)cc(=O)[nH]1)Nc1cccc2ccccc12,0,-18,-8,17,22*,-2
NS(=O)(=O)c1ccc(Nc2nc(-c3ccc(O)cc3)cs2)cc1,2,12,19,-11,-11,1
O=C1CC(=C(c2ccccc2)c2ccccc2)C(=O)N1CCCCN1CCN(c2cccc(Cl)c2)CC1,-2,11,40*,-18,-20,-8
CCc1ccc(N2CC(C(=O)N/N=C/c3ccccc3)CC2=O)cc1 (centres undefined),-1,-7,-3,-6,-3,-2
CC1CCCCN1C(=O)CSc1nnc(-c2ccco2)n1CC1CCCO1 (centres undefined),2,0,9,0,30*,2
COc1ccc(C(=O)C2CCCN(Cc3nc4ccccc4nc3C)C2)cc1OC (centres undefined),1,-3,-8,0,-2,-4
COc1ccc(C(=O)/C(=C\c2ccco2)N2C=CC=CC2=C(C#N)C#N)cc1,4,3,18,-9,-9,-7
O=C(CC1CCC1)Nc1cccc2c([N+](=O)[O-])cccc12,0,28*,8,-11,-11,-7
Oc1ccc(C[C@@H]2CNCCN2CCc2cc(C(F)(F)F)cc(C(F)(F)F)c2)cc1,6,-1,15,15,25*,8
COc1cc(C)cc(OC)c1OCC(=O)Nc1cc(C)on1,3,15,6,-8,-5,2
COc1ccc(CNC(=O)C(c2ccco2)N(C(=O)c2ccccn2)c2ccccc2)cc1 (centres undefined),10,1,-2,-2,-7,5
Cc1cc(N2CCCCC2)nc(NCc2ccccc2)n1,37*,8,8,-24,-17,33*
N#Cc1ccc(C(=O)Nc2nnc(-c3cccs3)o2)cc1,0,8,-7,0,4,0
CC(C)[C@H](NC(=O)OCc1ccccc1)C(=O)OCC(=O)NC1CCCCC1,1,0,0,-3,1,-4
Fc1ccc(Nc2nc(-c3ccncc3)nc3ccccc23)cc1,2,4,2,3,24*,2
COc1ccc(NC(=S)NC(NC(=O)c2ccc(Cl)cc2Cl)C(Cl)(Cl)Cl)c([N+](=O)[O-])c1 (centres undefined),11,28*,-3,-21,-1,6
O=C(COC(=O)CCNS(=O)(=O)c1ccccc1)NC1CC1,2,4,5,3,10,0
COc1ccc(CCNC(=O)C(=O)NCCC2CCCCN2S(=O)(=O)c2cccs2)cc1 (centres undefined),14,8,-15,-9,1,0
O=C(NCC1CCCO1)c1cccc2c1C(=O)c1ccc(N3CCC(Cc4ccccc4)CC3)cc1S2(=O)=O (centres undefined),73*,34*,35*,-39,-21,43*
N#Cc1cccnc1N1CCN(C(=O)c2ccco2)CC1,1,10,0,3,-5,0
CC(C)c1ccc(NC2CCCN(C(=O)c3ccsc3)C2)cc1 (centres undefined),4,9,-3,-4,-9,-1
Cc1ccc(C(=O)Nc2nc(C(N)Cc3ccc(C(F)(F)F)cc3)cs2)cc1 (centres undefined),36*,10,8,5,-5,6
SMILES,M4 ag,CHRM5 antagonist,CHRM4 antagonist,M5 PAM,M4 PAM,CHRM5 agonist
COc1ccc(C(=O)NC(=S)NNC(=O)c2ccc(C)cc2)cc1,118*,5,15,-30,-48,75*
CC[C@H]1O[C@H](C)CC2=C1C(=O)OC(C)(C)O2,10,2,-5,-1,23*,2
OC[C@@H]1CN(Cc2ccc(F)cc2)C[C@H](n2cnc3c(Nc4ccccc4)ncnc32)O1,16,13,-1,-9,-13,2
O=S(=O)(c1ccccc1)N1CCN(c2ccccc2)CC1,1,-10,-10,2,-1,0
N#Cc1c(C(F)(F)F)cc(-c2ccco2)nc1SCc1ccccn1,56*,27,21,-11,-8,12
CCN1CCN(c2ncnc3scc(-c4ccc(C)c(C)c4)c23)CC1,1,46*,27*,-18,-16,-8
COc1ccc(NC(=O)CCS(=O)(=O)c2ccc3c(c2)CCN3C(C)=O)cc1,1,-5,-4,4,0,-4
O=C(NCc1ccco1)c1ccccc1-c1ccccc1,-1,-9,-2,9,3,-4
CCOC(=O)c1cn(Cc2ccccc2)c2cc(C)nn2c1=O,0,7,-11,0,-2,1
CC(C(=O)NCC1(c2ccccc2)CCCC1)N1CCCC1 (centres undefined),2,12,43*,-12,-39,-7
N#CC(C(O)c1ccccc1)N1CCOCC1 (centres undefined),0,-4,1,-2,-2,1
O=S(=O)(Nc1nc2c(s1)CCCC2)c1ccc(F)cc1,1,9,-3,-3,-1,-7
CC1(C)CC(=O)C(N=Nc2cccc(S(=O)(=O)N3CCOCC3)c2)=C(O)C1,3,1,-8,-2,25*,-18
CCN(CC)CCNC(=O)c1ccc(NC(=O)c2c(C)nn(-c3ccc(F)cc3)c2Cl)cc1,7,49*,41*,-16,-21,-5
Cc1cccc(C)c1NC(=O)C(c1ccc(C#N)cc1)n1c(=O)c(-c2ccccc2)nc2ccccc21 (centres undefined),2,-7,-3,7,23*,1
CC1CCN(CCOc2ccc(C(=O)c3ccccc3)cc2)CC1,1,7,43*,-4,-17,-20
